Data taken from ChEMBL document CHEMBL1127425, “Latent alkyl isocyanates as inhibitors of aldehyde dehydrogenase in vivo” (1994).

The compounds below were run against Aldehyde dehydrogenase, mitochondrial ALDH2 (Rattus norvegicus) (UniProt P11884) (assay: Evaluated for inhibition of hepatic mitochondrial Aldehyde dehydrogenase (ALDH) from rat). Conditions: concentration not given here.
Aldehyde dehydrogenase, mitochondrial ALDH2 (Rattus norvegicus), sequence (P11884 whole entry, looked up): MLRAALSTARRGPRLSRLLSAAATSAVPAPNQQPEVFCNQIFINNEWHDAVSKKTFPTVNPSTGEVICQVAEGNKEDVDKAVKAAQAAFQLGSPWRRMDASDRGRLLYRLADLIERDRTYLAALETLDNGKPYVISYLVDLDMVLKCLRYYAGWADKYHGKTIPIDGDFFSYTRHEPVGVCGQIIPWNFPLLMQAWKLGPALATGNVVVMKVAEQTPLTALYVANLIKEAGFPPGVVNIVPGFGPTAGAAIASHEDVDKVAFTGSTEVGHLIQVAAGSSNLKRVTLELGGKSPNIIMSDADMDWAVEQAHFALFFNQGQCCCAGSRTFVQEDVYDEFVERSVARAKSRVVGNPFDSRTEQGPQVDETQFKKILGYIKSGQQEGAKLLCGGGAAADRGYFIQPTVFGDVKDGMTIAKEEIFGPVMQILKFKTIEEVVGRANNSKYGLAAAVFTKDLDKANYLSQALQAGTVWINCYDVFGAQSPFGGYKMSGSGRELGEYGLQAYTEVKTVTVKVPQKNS
With `CCCNC(=O)N(CC)S(=O)(=O)c1ccc(Cl)cc1` the inhibition was 78%.

What follows are compounds tested on Rattus norvegicus (assay: Compound was evaluated for blood acetaldehyde levels elicited by compound after ethanol administration to rat). Conditions: not given.
Assay type: functional
Method in brief: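 Fasted male Sprague-Dawley rats (160–200 g) got test agent at 1.0 mmol/kg ip at time zero, suspended in 2% aqueous CMC (peanut oil for the trifluoroacetyl pro-prodrug and N1-EtCP). Ethanol 2.0 g/kg ip followed at 2 h. Rats were killed 1 h after ethanol and blood AcH was measured. Chlorpropamide served as positive control and vehicle alone as control. Groups of three were used, repeated with three more when active. Results are mean ± SEM, ANOVA with Newman-Keuls.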
Work on `CCCNC(=O)N1C(=O)c2ccccc2S1(=O)=O` yielded an Acetaldehyde level of ~500 µM.
`CCCNC(=O)N(CC)S(=O)(=O)c1ccc(Cl)cc1` was tested, and the Acetaldehyde level was ~410 µM.
`CCCN1C(=O)CN(S(=O)(=O)c2ccc(Cl)cc2)C1=O` showed an Acetaldehyde level of 20 µM.
With `CCCNC(=O)NS(=O)(=O)c1ccc(Cl)cc1` [CHLORPROPAMIDE] the Acetaldehyde level was ~170 µM.
`CCCN(C(=O)N(CC)S(=O)(=O)c1ccc(Cl)cc1)C(=O)C(F)(F)F` was tested, and the Acetaldehyde level was ~450 µM.
`CCCNC(=O)N1C(=O)CNC1=O` showed an Acetaldehyde level of ~0 µM.
Work on `CCCNC(=O)SCc1ccccc1` yielded an Acetaldehyde level of 550 µM.
`CCCNC(=O)n1c(=O)cc[nH]c1=O` was tested, and the Acetaldehyde level was 700 µM.
With `C=CCN(C(=O)NCCC)S(=O)(=O)c1ccc(Cl)cc1` the Acetaldehyde level was ~750 µM.

Each compound was assayed against Aldehyde dehydrogenase, mitochondrial (Rattus norvegicus) (UniProt P11884) (assay: Compound was evaluated for inhibition of class II aldehyde dehydrogenase in intact rat liver mitochondria in vitro at 1 mM). Conditions: not given.
`CCCNC(=O)N(C)S(=O)(=O)c1ccc(Cl)cc1` showed an Inhibition of 49%.

The compounds below were run against Aldehyde dehydrogenase, mitochondrial ALDH2 (Rattus norvegicus) (UniProt P11884) (assay: Evaluated for inhibition of class II mitochondrial Aldehyde dehydrogenase (ALDH) in osmotically disrupted mitochondria from rat). Conditions: concentration not given here.
Work on `CCCNC(=O)N(C)S(=O)(=O)c1ccc(Cl)cc1` yielded an inhibition of 74%.
